A short description of this data set: Toxicity liver stage against HepG2, at 10uM. It counts as cell-based. Particulars: human, HepG2-A16-CD81EGFP cells; read-out: INHIBITION
More on the design: test concentration 10 uM, cell line HepG2-A16-CD81EGFP. In outline: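 Uninfected HepG2-A16-CD81EGFP cells, 3 × 10^3 per well, 1536-well, plated on prespotted compound at 10 μM final, parasite-free screening media added to match infected plates; puromycin 10 μM positive, DMSO 0.5% negative; run in parallel with 48 h PbLuc assay at 37 °C, 5% CO2; viability by CellTiter-Glo luminescence, normalized to controls.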
Turning to `Cc1nn(C2CCCC2)c2c1C(c1ccc3c(c1)OCO3)SCC(=O)N2` (stereo unspecified), the cytotoxicity at 10 µM is -1.52%.
Take `Cc1nc(N2CCN(C(=O)C3CCCC3)CC2)c2c(n1)c(C)nn2C`: the cytotoxicity at 10 µM turned out to be 6.97%.
With `OCCOc1nc(-c2ccccc2Cl)no1`, the cytotoxicity at 10 µM was -10.5%.
Turning to `CC1(C(=O)N2CCOCC2)CN(Cc2ccccc2F)CCO1` (stereo unspecified), the cytotoxicity at 10 µM was 2.03%.
With `O=C(CCC1CCCO1)NCCCO` (stereo unspecified), the cytotoxicity at 10 µM came to 11.2%.
With `Cc1ccc(C(=O)NCCCn2cccn2)c(=O)[nH]1`, the cytotoxicity at 10 µM amounted to 3.54%.
With `Cn1cc(C(=O)N2CCCC2c2ccc3c(c2)OCCO3)ccc1=O` (stereo unspecified), the cytotoxicity at 10 µM was found to be 3.92%.
The result for `N#Cc1cccnc1NCCNC(=O)NCCSC(F)(F)F` reads 1.2%; that for `CN(Cc1cnn(C)c1)C(=O)C1COCC(=O)N1Cc1ccccc1` (stereo unspecified), -4.33%; that for `COCC(=O)N1Cc2cn(C)nc2C(COc2cccnc2)C1` (stereo unspecified), -11%.
With `O=C(c1cncc(N2CCC3(CC2)NCCNC3=O)n1)N1CCCCC1`, the cytotoxicity at 10 µM is -2.4%.
For `CCN1CC2(CCC1=O)CCN(c1ccc(C(C)=O)cn1)CC2`, the cytotoxicity at 10 µM is -8.63%.
For the compound `Cc1cc(NC(=O)COC(=O)c2ccc(F)cc2Br)n(C)n1`, the cytotoxicity at 10 µM is 6.03%.
On to `Cc1cc(C)c(CNC(=O)N2CCOC(c3ccccc3)C2)c(=O)[nH]1` (stereo unspecified), for which the cytotoxicity at 10 µM was determined as 0.0687%.
Regarding `Cc1nc2c(c(NCC(c3ccccc3C)N(C)C)n1)CCNC2` (stereo unspecified), the cytotoxicity at 10 µM came to 19.2%.
Regarding `O=C1c2ncccc2C(CCO)N1Cc1ccccc1` (stereo unspecified), the cytotoxicity at 10 µM was -4.26%.
The result for `Cc1cnn(CC(C)NCc2nc(-c3cccnc3)no2)c1` (stereo unspecified) reads -8.86%; that for `COc1ccccc1C(C#N)NC(=O)c1cccc2c1oc(=O)n2C` (stereo unspecified), 3.3%.
The result for `CC(C)(C)n1cc(C(=O)O)c(-c2ccc(F)cc2F)n1` reads 6.92%.
`Cn1cnc2c1CCN(CC(O)c1ccc3c(c1)OCCO3)C2` (stereo unspecified): the cytotoxicity at 10 µM is -13.7%.
For the compound `CCOc1ncccc1NC(=O)N1CCN(c2cccc(C)c2C)CC1`, the cytotoxicity at 10 µM was 81.2%.
The result for `CNC(=O)c1cn[nH]c1C1(C)CCCN(CC2(O)CCCCC2)C1` (stereo unspecified) reads -26%; that for `COc1cc(N(C)Cc2noc(CC(C)C)n2)ncn1`, -0.71%; that for `CC(C)c1nc(CCn2cncn2)n(-c2ccc3c(c2)OCCO3)n1`, 6.52%.
Regarding `Cc1cccc(Cn2nc(C3CCNCC3)n(-c3ccccc3)c2=O)c1`, the cytotoxicity at 10 µM is -4.68%.
For the compound `O=C(NC1CC1)N1CC[C@H]2[C@H]1CCN2c1ncccn1`, the cytotoxicity at 10 µM stood at 3.08%.
On to `Cc1ccc2cccc(S(=O)(=O)N(C)C3CCCN(C)C3)c2n1` (stereo unspecified), for which the cytotoxicity at 10 µM came to 1.5%.
As for `Cc1oncc1C(=O)N1CC2CC1(C(=O)N1CCCC1)C2`, the cytotoxicity at 10 µM turned out to be 4.91%.
Regarding `Cc1ccc(C(=O)NS(=O)(=O)c2ccccc2C)c(=O)[nH]1`, the cytotoxicity at 10 µM is -8.48%.
As for `CCCNC(=O)c1ccc2c(c1)C(=O)N(CC(C)C)C2=O`, the cytotoxicity at 10 µM was -10.2%.
The result for `COc1cc(C2CC(=O)c3c(O)cc(O)cc3O2)ccc1O` (stereo unspecified) reads -0.537%.
On to `CC(=O)N1CCN2C[C@H](CO)[C@@H](c3ccccc3)[C@H]2C1`, for which the cytotoxicity at 10 µM worked out at 3.54%.
For the compound `COC(=O)C(NC(=O)CCOC(C)C)c1cc(F)ccc1F` (stereo unspecified), the cytotoxicity at 10 µM is -4.11%.
As to `CC(C)(C)n1cc(CNc2ccc(CNS(C)(=O)=O)cc2)cn1`, the cytotoxicity at 10 µM was 16.1%.
On to `CC(CNC(=O)c1cc(C2CC2)on1)N1CCc2ccccc21` (stereo unspecified), for which the cytotoxicity at 10 µM was -11.8%.
With `COc1cccc(-c2csc(Cn3ccc(=O)[nH]c3=O)n2)c1`, the cytotoxicity at 10 µM turned out to be 3.57%.
In the case of `CNC(=O)[C@@]12CCC3(CCN(C(=O)COC)CC3)[C@@H]1CN(S(C)(=O)=O)C2`, the cytotoxicity at 10 µM stood at 4.53%.
With `O=S(=O)(C1CC1)N1CCO[C@H]2[C@H](OCCN3CCCC3)CC[C@@H]21`, the cytotoxicity at 10 µM was -5.63%.
In the case of `CCc1c(O)nc2nc(N3CCCC3)nn2c1C`, the cytotoxicity at 10 µM came to 10%.
Take `COc1cccc(CN2CCN(c3cccc(C(C)C)n3)CC2)c1F`: the cytotoxicity at 10 µM turned out to be 4.25%.
The figure for `CN(C(=O)Cc1coc(-c2cccs2)n1)C1(C#N)CCC1` is 6.52%; for `CN(C)CC1(O)CCN(C(=O)c2cnc(-c3ccccn3)nc2)C1` (stereo unspecified) it is 4.82%.
As to `CCc1n[nH]c(C2CN(C(=O)c3csnn3)CCO2)n1` (stereo unspecified), the cytotoxicity at 10 µM is -2.5%.
Consider `CC(C)NC(=O)NCC(Cc1ccc(F)cc1)C(N)=O` (stereo unspecified), for which the cytotoxicity at 10 µM amounted to 12.8%.
With `Cc1nn(CCO)c(C)c1-c1cc(C(C)(C)C)nc(N)c1C#N`, the cytotoxicity at 10 µM is 4.93%.
In the case of `CC(=O)N[C@@H]1CN(C(=O)c2cnccn2)C[C@H]1c1ccc(C)cc1`, the cytotoxicity at 10 µM came to 6.62%.
As for `CCOCCCNC(=O)NC(C)c1ccc(-n2cncn2)cc1` (stereo unspecified), the cytotoxicity at 10 µM worked out at 3.31%.
As to `N#Cc1cc(Br)ccc1NC1CCN(CC(N)=O)CC1`, the cytotoxicity at 10 µM amounted to 5.23%.
As for `CCN(CC)S(=O)(=O)N1CCCC1C(=O)N1CCSCC1` (stereo unspecified), the cytotoxicity at 10 µM is -4.71%.
Take `CCC(O)CN1CCN(C(=O)Cc2ccccc2Cl)CC1` (stereo unspecified): the cytotoxicity at 10 µM was -7.98%.
As to `Cc1ncsc1CCN(C)Cc1cc2n(n1)CCN(S(C)(=O)=O)C2`, the cytotoxicity at 10 µM is -12.8%.
With `Cc1ccc(N2CCC(C(=O)NC3CCc4nccn4C3)CC2)nc1` (stereo unspecified), the cytotoxicity at 10 µM was -7.39%.
For `NC(=O)N1CC[C@@H]2O[C@H](COCC(=O)N3CCCC3)CC[C@@H]21`, the cytotoxicity at 10 µM is -1.49%.
For the compound `Cc1nccn1Cc1cccc(CNC(=O)c2ccn(C)c(=O)c2)c1`, the cytotoxicity at 10 µM was found to be 5.82%.
`CCN(CCc1nccs1)C(=O)c1sccc1C`: the cytotoxicity at 10 µM is -0.682%.
For `CC(C)N1CCn2c(COCC3CCOCC3)cnc2C1C` (stereo unspecified), the cytotoxicity at 10 µM was found to be 8.22%.
The figure for `O=C(CC1CC1)N1CCC2(CC(=O)N(c3cccc(F)c3)C2)C1` (stereo unspecified) is -148%.
With `O=C(O)c1cn(CC2CCCN(c3ccc4ccccc4n3)C2)nn1` (stereo unspecified), the cytotoxicity at 10 µM is -7.14%.
The result for `CCn1ccnc1CN1CCN(CCc2ccncc2)CC1C` (stereo unspecified) reads -3.04%.
On to `Cc1nc(C)n(C2CCCN(C(=O)c3c(C)nn4cccnc34)C2)n1` (stereo unspecified), for which the cytotoxicity at 10 µM is -29.2%.
Consider `Cc1nn(C)c2cnn(Cc3ccc(C(=O)N4CCN(C)CC4)o3)c12`, for which the cytotoxicity at 10 µM amounted to 14.3%.
As for `CO[C@H]1CN(C(=O)c2ccc(-c3ccccc3)[nH]2)CC[C@H]1N`, the cytotoxicity at 10 µM came to 3.64%.
With `CCC(C)NC(=O)Cc1c(C)nc2c(c1C)c(=O)[nH]n2C` (stereo unspecified), the cytotoxicity at 10 µM is -11.4%.
As to `CSCc1noc(CNS(=O)(=O)c2cccc(C(=O)NC3CC3)c2)n1`, the cytotoxicity at 10 µM was -2.51%.
For the compound `CCn1c(N)nc2cc(C(=O)N3CCC(N4CCCC4)CC3)cnc21`, the cytotoxicity at 10 µM was -1.56%.
For the compound `CN(Cc1c[nH]nc1-c1ccc(F)cc1F)Cc1nccn1C`, the cytotoxicity at 10 µM was 2.5%.
As for `CCn1cc(NC(=O)CN2CCC(Oc3ccccc3C)CC2)c(C)n1`, the cytotoxicity at 10 µM was determined as 0.343%.
As to `O=C(NCc1ccc(F)cc1)C1CCCN(c2ccc3nncn3n2)C1` (stereo unspecified), the cytotoxicity at 10 µM was -4.46%.
As to `CC(C)c1nnc(NC(=O)CN2C(=O)c3ccccc3NC2C(C)C)s1` (stereo unspecified), the cytotoxicity at 10 µM was -10.2%.
Regarding `c1csc(CN2CCc3ncnc(C4CCOC4)c3CC2)n1` (stereo unspecified), the cytotoxicity at 10 µM amounted to 4.53%.
Consider `Cc1cc(O)ccc1-c1cc(-c2cnn(C)c2C2CC2)c(C#N)c(N)n1`, for which the cytotoxicity at 10 µM came to 40.2%.
For `N[C@H]1CN(C(=O)c2ccc3[nH]c(=O)c(=O)[nH]c3c2)C[C@@H]1c1ccccc1`, the cytotoxicity at 10 µM came to 2.19%.
For `O=C(C1CC1)N1C[C@@H](F)[C@@H](OCc2nc3ccccc3o2)C1`, the cytotoxicity at 10 µM is -1.94%.
In the case of `Cc1nc([C@H]2C[C@@H]3CCN(Cc4ccc5c(c4)OCO5)C[C@H]3O2)no1`, the cytotoxicity at 10 µM is -110%.
The figure for `O=C(CN1C(=O)c2ccccc2CS1(=O)=O)c1ccccc1` is 15.3%; for `CN(C)C(=O)Cc1nc(CN2CCOC(Cn3cccn3)C2)cs1` (stereo unspecified) it is 0.743%; for `Fc1cccc(N2CCCC3(C2)CN(c2cnccn2)CCO3)c1` (stereo unspecified) it is 8.49%.
The result for `Cc1cc(F)c(S(=O)(=O)NCc2ccnc(N(C)C)n2)cc1F` reads -156%.
The figure for `CCC(C)n1cnc(S(=O)(=O)N(C)C)c1` (stereo unspecified) is -7.07%; for `C[C@H]1C[C@H]2CN(C(=O)CC3CC3)CC[C@H]2O1` it is -67.8%; for `CN(C)Cc1ccnc(C2CCCN2Cc2ccc(F)cn2)n1` (stereo unspecified) it is -17.7%.
In the case of `CC(C)C(=O)NS(=O)(=O)c1ccc2c(c1)N(C)CCC2`, the cytotoxicity at 10 µM is -0.447%.
In the case of `Clc1ccccc1C1(c2ccnc(CC3CC3)n2)CCNCC1`, the cytotoxicity at 10 µM was -10.3%.
With `Cn1cccc1C(=O)N1CCCn2nc(CCC(=O)NC3CC3)cc2C1`, the cytotoxicity at 10 µM was determined as 5.45%.
The figure for `CCC(=O)N1CC[C@@H]2[C@H](CC1)N(Cc1cccc(C)n1)CCS2(=O)=O` is -1.31%.
Consider `CC(=O)N1CCCN(C(=O)NCc2cc[nH]n2)CC1`, for which the cytotoxicity at 10 µM was -6.44%.
On to `Cc1nnc(CN(C)Cc2nc3c(s2)CCCC3)o1`, for which the cytotoxicity at 10 µM is -1.42%.
The figure for `CC(C)CN1CCn2nc(CNc3ncnc4[nH]cnc34)cc2C1` is 6.88%; for `Cc1cc(N2CCC(c3ncc[nH]3)CC2)nc(N)n1` it is -7.54%.
Regarding `O=C(Cn1cccn1)NCC1CCCN(Cc2ccccc2)C1` (stereo unspecified), the cytotoxicity at 10 µM was -16.2%.
The figure for `CC(=O)N1CCC(NC(=O)c2cc(S(N)(=O)=O)ccc2C)CC1` is 11.7%.
As for `Cc1ccc(F)cc1NC(=O)C1CCCN1C(=O)C(C)C` (stereo unspecified), the cytotoxicity at 10 µM is -4.93%.
`CC(CO)(NC(=O)NCCc1ccc(Br)s1)C1CC1` (stereo unspecified): the cytotoxicity at 10 µM was -2.43%.
As for `CC(C)c1nccc(CN(C)Cc2cnn(-c3ccccc3)c2)n1`, the cytotoxicity at 10 µM is 6.66%.
The figure for `COc1ccc(Br)cc1SCCS(C)(=O)=O` is 2.71%; for `Cc1nc(NCc2ccc(C)o2)cc(C(=O)N2CCOCC2)n1` it is -2.03%.
